Screens (PubChem BioAssay)
Sampled rows, rich in hits. Any-hit rate of the full collection: about 4.7%.
MC4R antagonist: MC4R antagonists of cAMP signaling, primary screen, cell-based, TR-FRET, antagonist arm of biased-ligand search | inhibition, % at 6.5 µM | 360,000 tested, 0.48% active | AID 540295, 2011 | Melanocortin receptor 4 (Homo sapiens), P32245 | MC4R-expressing cells, MTII-stimulated cAMP, LANCE TR-FRET;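 active means inhibition above its plate's cutoff, the mean of tested wells on that plate plus 3 SD, cut at about 29% in these data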
Target sequence (P32245 whole entry, looked up): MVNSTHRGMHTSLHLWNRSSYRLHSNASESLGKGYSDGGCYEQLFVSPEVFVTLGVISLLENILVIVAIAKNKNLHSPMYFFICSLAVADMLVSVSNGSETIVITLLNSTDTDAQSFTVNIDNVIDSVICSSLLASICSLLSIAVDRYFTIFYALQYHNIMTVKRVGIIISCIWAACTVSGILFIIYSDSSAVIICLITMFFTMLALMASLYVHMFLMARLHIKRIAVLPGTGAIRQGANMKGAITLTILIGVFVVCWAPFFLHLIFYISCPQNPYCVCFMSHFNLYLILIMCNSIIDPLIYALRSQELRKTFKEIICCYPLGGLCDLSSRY
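Material: U2OS-MC4R stable cell line | Reagent: Melanotan II challenge after compound preincubation | Doses: One concentration, 6.5 µM nominal | Incubation: 30-min compound preincubation, 1-h Melanotan II challenge, 1-h detection, room temperature | Signal: TR-FRET cAMP assay | Replicates: One well per compound, no replicates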
MC4R barr agon: MC4R agonists recruiting beta-arrestin, primary screen, cell-based, luminescence, agonist arm of biased-ligand search; Melanocortin receptor 4 (Homo sapiens), P32245; U2OS MC4R beta-arrestin complementation; percent of melanotan II response, DMSO zero; activation, % at 8.9 µM; 360,000 tested, 0.98% active; AID 540308, 2011;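 active means activation above a per-plate cutoff, the mean activation of sample wells on that plate plus 3 SD, cut at about 8% in these data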
GAA850 FXN act: FXN promoter activators, primary screen, cell-based, luciferase luminescence, HEK293 lucGAA850 | HEK293 lucGAA850 FXN promoter luciferase reporter, 24 h; percent of 10 µM SAHA response | 360,000 tested, 0.56% active | activation, % at 6 µM | AID 540364, 2011;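 active means activation above the average of all compounds screened plus 3 SD, cutoff fixed separately per campaign, cut at about 7.5% in these data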
AHR act: AHR activators, primary screen, cell-based, luminescence, luciferase reporter, human. Aryl hydrocarbon receptor (Homo sapiens), P35869. AHR-responsive luciferase reporter cells. activation, % at 5 µM. 320,000 tested, 2.5% active; in the data active means activation above about 47%
m5-HT2A agonist: mouse Htr2a agonists via beta-arrestin recruitment, primary screen, cell-based, luminescence; 5-hydroxytryptamine receptor 2A (Mus musculus), P35363; CHO-K1 mHTR2A beta-arrestin complementation; percent of 30 µM serotonin response; activation, % at 7.6 µM; 360,000 tested, 0.66% active; AID 624169, 2012;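 active means activation above a run cutoff, the mean activation of all tested compounds plus 3 SD, cut at about 14% in these data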
GAA30 counter: GAA30 FXN promoter activators, confirmation, counter-screen for GAA850 frataxin promoter activator project, cell-based, luminescence, HEK293, lucGAA30, triplicate. shares compounds with GAA850 FXN act. HEK293 lucGAA30 FXN promoter luciferase, 24 h; DMSO = 0%, 5 µM ipriflavone = 100%. activation, % at 6 µM. 1,900 tested, 66% active. AID 588350, 2011;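 active means mean activation above the mean of solvent-only control wells plus 3 SD, cut at about 22% in these data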;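 further: counterscreen of GAA850 promoter hits where activity marks nonselective or luminescence artifacts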
GAA850 confirm: FXN GAA850 promoter activators in reporter cells, confirmation, cell-based, luminescence, HEK293 lucGAA850, triplicate. HEK293 lucGAA850 FXN promoter luciferase reporter, 24 h; 100% = activation by SAHA. 1,900 tested, 86% active. activation, % at 6 µM. shares compounds with GAA850 FXN act;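 active means mean activation above a set limit taken from the primary screen, cut at about 8% in these data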
A number is an active result; 0 = inactive; - = no result shown; ! = not confirmed by another sample.

SMILES | MC4R antagonist | MC4R barr agon | GAA850 FXN act | AHR act | m5-HT2A agonist | GAA30 counter | GAA850 confirm
CC1(C(=O)Nc2cccc(C#N)c2)CCN1C(=O)C/C=C/c1ccccc1 (stereo not drawn) | 0 | 0 | 0 | - | 0 | - | -
CCc1ccc(NC(=O)C(=O)NCCN2CCN(S(C)(=O)=O)CC2)cc1 | 0 | 0 | 0 | 0 | 0 | - | -
CC1(C)Oc2ccc(C(=O)N/N=C/c3ccc(O)cc3)cc2NC1=O | 0 | 0 | 0 | 0 | 0 | - | -
COc1ccc(-c2csc(-c3ccc(C(=O)O)cc3)n2)cc1 | 0 | 0 | 9.8 | 0 | 0 | 85 | 37
COc1ccc(NC(=O)c2ccccc2NC(=O)C2CCCCC2C(=O)O)cc1 (stereo not drawn) | 0 | 0 | 0 | - | 0 | - | -
O=C(Oc1cccc2c(O)cccc12)c1ccco1 | 0 | 0 | 0 | - | 0 | - | -
CCN(CC)S(=O)(=O)c1ccc(C(=O)N2CCN(C(=O)c3ccco3)CC2)cc1 | 0 | 0 | 0 | 0 | 0 | - | -
O=C1C(=Cc2ccccn2)CCc2ccccc21 | 0 | 0 | 7.8 | - | 0 | 103 | 31
C=CCOC(=O)C1=C(C)NC(C)=C(C(=O)OCC=C)C1c1cn(-c2ccccc2)nc1-c1ccco1 | 0 | 0 | 13 | 0 | 0 | 0 | 0
CCN(CC)c1ccc(/C=N/Nc2nc3ccccc3[nH]2)cc1 | 0 | 0 | 0 | - | 0 | - | -
CCOC(=O)c1csc(-c2csc(CCNC(=O)c3ccccc3)n2)n1 | 0 | 0 | 0 | - | 0 | - | -
OCC1OCOC2C(CO)OCOC12 (stereo not drawn) | 0 | 0 | 0 | - | 0 | - | -
COc1ccccc1NC(=O)c1coc(=O)c(Br)c1 | 0 | 0 | 7.9 | 0 | 0 | 129 | 69
Cc1ccc(-n2nnc(-c3cc4ccccc4n3C)n2)cc1 | 0 | 0 | 0 | 0 | 0 | - | -
Cc1[nH]c2ccccc2c1SCC(=O)N1CCCc2ccccc21 | 0 | 0 | 20 | 0 | 0 | 0 | 10
COc1cccc(NC(=O)c2ccc3nc(C)sc3c2)c1 | 0 | 0 | 7.6 | 0 | 0 | 120 | 40
CC(C)Sc1nc2c(cnn2-c2ccccc2)c(=O)[nH]1 | 0 | 0 | 0 | 0 | 0 | - | -
NC(=O)CC(NC(=O)c1ccc(Br)cc1)c1ccc(NCc2ccc(F)cc2)c([N+](=O)[O-])c1 (stereo not drawn) | 0 | 0 | 0 | 0 | 0 | - | -
Clc1ccc(-c2nnc(-c3ccco3)o2)cc1 | 0 | 0 | 12 | 0 | 0 | 108 | 41
CC1CCc2c(sc(NC(=O)COC(=O)c3ccccc3NCc3ccco3)c2C#N)C1 (stereo not drawn) | 0 | 0 | 0 | 0 | 0 | - | -
NS(=O)(=O)c1ccc(CCNS(=O)(=O)Cc2ccc(Cl)cc2)cc1 | 0 | 0 | 0 | 0 | 0 | - | -
CCCNC(=O)c1cc(C2CCCN(C(=O)c3ccc(NC(C)=O)cc3)C2)on1 (stereo not drawn) | 0 | 0 | 0 | - | 0 | - | -
O=C(NC1CCCC1)C(c1ccsc1)N(Cc1ccccc1)C(=O)Cc1cccs1 (stereo not drawn) | 0 | 0 | 14 | 0 | 0 | 0 | 19
CSCCC(NC(=O)c1ccco1)C(=O)NCCc1ccc(Cl)cc1 (stereo not drawn) | 0 | 0 | 0 | 0 | 0 | - | -
CC(C)OC(=O)CSc1nc(N)c(C#N)cc1C#N | 0 | 0 | 8.4 | 0 | 0 | 64 | 29
SMILES | MC4R antagonist | MC4R barr agon | GAA850 FXN act | AHR act | m5-HT2A agonist | GAA30 counter | GAA850 confirm
C=CCn1c(SCC(N)=O)nc2scc(-c3ccc(C)o3)c2c1=O | 0 | 0 | 8.2 | 0 | 0 | 128 | 43
Fc1ccc(-c2nc3c4ccccc4ccn3c2Cc2ccsc2)cc1 | - | - | - | - | 0 | - | -
O=C(c1cnc2n(c1=O)CCS2)N1CCN(C(c2ccccc2)c2ccc(Cl)cc2)CC1 (stereo not drawn) | 0 | 0 | 0 | 0 | 0 | - | -
O=C(Nc1sc2c(c1C(=O)NCc1ccco1)CCCC2)c1ccc2c(c1)OCO2 | 0 | 0 | 10 | 0 | 0 | 69 | 31
Cc1ccc(S(=O)(=O)CCC(=O)Nc2nnc(-c3ccc(F)cc3)o2)cc1 | 0 | 0 | 0 | 0 | 0 | - | -
COc1ccc(C(=O)NC(=S)Nc2ccccc2[N+](=O)[O-])cc1OC | 0 | 0 | 0 | 0 | 0 | - | -
CCOC(=O)C1=C(CSc2nc(CC)c(C)cc2C#N)OC(N)=C(C#N)C1c1ccccc1 (stereo not drawn) | 0 | 0 | 0 | 0 | 0 | - | -
Cc1cc(Cl)ccc1OCCCC(=O)N1CCCCC1 | 0 | 0 | 8.6 | 0 | 0 | 78.9 | 30.5
CCOC(=O)c1ccc2c(c1)n(CC)c(/C=C/N(C)c1ccccc1)[n+]2CC | 0 | 0 | 0 | 0 | 0 | - | -
Cc1ccc(Nc2nc3ccccc3[nH]2)nc1 | 0 | 0 | 9.4 | 0 | 0 | 85.6 | 42.5
Nc1nonc1-n1nnc(C(=O)N/N=C/c2ccccc2F)c1-c1cccs1 | 0 | 0 | 0 | 0 | 0 | - | -
Brc1ccc(/C=N/Nc2ccccn2)cc1 | 0 | 0 | 9.5 | 0 | 0 | 105 | 39
N#C/C(=C\c1ccncc1)c1nc2ccccc2[nH]1 | 0 | 0 | 8.8 | - | 0 | 33.2 | 9.3
CC[C@@]1(C(=O)OC)N[C@H](CN(C)C(=O)Nc2ccc(C)cc2)[C@@H]2C(=O)N(Cc3ccccc3)C(=O)[C@@H]21 | 0 | 0 | 15 | 0 | 0 | 42 | 14
CN1/C(=C/C(=O)c2nc(S(C)(=O)=O)ncc2Cl)C(C)(C)c2ccccc21 | 0 | 0 | 9.8 | 0 | 0 | 0 | 0
CCCCNS(=O)(=O)c1cccc(NC(=O)[C@@H]2O[C@H](CO)[C@H](O)[C@H](O)[C@H]2O)c1 | 0 | 0 | 0 | - | 0 | - | -
CCC(O)(CC)C(=O)NN(C(=O)Nc1csc2c1CCCC2)c1ccccc1 | 0 | 0 | 9.4 | 0 | 0 | 0 | 0
COC(=O)CN1C(=O)C(C)=C(c2ccc(C)cc2)S1(=O)=O | 0 | 0 | 13 | 0 | 0 | 26 | 8.2
COc1ccc(CCC(=O)OCC(=O)Nc2sccc2C(N)=O)cc1 | 0 | 0 | 0 | 0 | 0 | - | -
O=C1/C(=C\c2ccc(O)c(O)c2)N=C2CCCCCN12 | 0 | 0 | 9.8 | 0 | 0 | 74 | 19
